Assay results: ChEMBL document CHEMBL4004800, “Thiol-Based Probe for Electrophilic Natural Products Reveals That Most of the Ammosamides Are Artifacts” (J Nat Prod, 2017)
Activity calls are given as the source filed them. No cut-off for these calls is given here.

Tests used:
[1] = test system: HCC44; assay: Cytotoxicity against human HCC44 cells; assay type: functional, cell-based
[2] = test system: HCT-116; assay: Cytotoxicity against human HCT116 cells assessed as growth inhibition by MTS assay; assay type: functional, cell-based
Summary of the method: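 HCT-116 colorectal cells, cultured as in earlier work, were tested by colorimetric MTS assay. Compounds were supplied in DMSO from a 10 mg mL⁻¹ stock. IC50 came from a four-parameter sigmoidal fit, and values are averages of three measurements. Controls were DMSO (negative) and etoposide (positive, 4 mg mL⁻¹ stock in DMSO).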

[3] = test system: HCT-116; assay: Cytotoxicity against human HCT116 cells assessed as growth inhibition at 78.125 ug/ml by MTS assay relative to control; assay type: functional; conditions: read-out: GI
[4] = test system: Escherichia coli; assay: Antibacterial activity against Escherichia coli MG1655 at 10 ug after 48 hrs by disk diffusion method; assay type: functional; conditions: K-12 substr. MG1655
Summary of the method: (§1)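 Kirby–Bauer disk diffusion on LB agar swabbed with inocula from 24 h LB (pH 7.0) precultures grown at rt, 200 rpm. Each 6 mm paper disc carried 10 μg compound, applied as […] in MeOH and dried before placement. Controls were MeOH (10 μL) as negative and ciprofloxacin 5 μg as positive. Plates were incubated 48 h.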

[5] = Stability of the compound in culture medium
[6] = test system: Bacillus oceanisediminis; assay: Antibacterial activity against Bacillus oceanisediminis CNY-977 at 10 ug after 48 hrs by disk diffusion method; assay type: functional; summary of the method: as §1
[7] = Drug metabolism assessed as half life for ammosamide B formation; assay type: physicochemical
[8] = Drug metabolism assessed as compound formation from ammosamide C; assay type: physicochemical
Summary of the method: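 Ammosamide C TFA salt kept at rt in seawater-based A1 medium pH 10.0 (1.0 mg/500 μL; pH 6.8 control), PBS pH 10 (2.0 mg/1.0 mL), saturated NaHCO₃ pH 8.1 (2.0 mg/1.0 mL), or PBS pH 10 with 7 equiv L-cysteine. Products followed over days by analytical C18 ELSD-UV/vis-HPLC (1–60% CH₃CN, 0.1% formic acid), plus LC-HRMS for the buffer reactions.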

[9] = Homo sapiens, HCT-116, read-out: IC50

## CCCCCC/N=C1\c2cc(C(N)=O)nc3c(N)c(Cl)c(N)c(c23)N1C
[1]
  IC50: 0.5 µM

## CC(=O)NCCSC1=[N+](C)c2c(N)c(Cl)c(N)c3nc(C(N)=O)cc1c23
[2]; hct-116
  IC50: Not Active
[3]
  inhibition of growth at 78.125 µg/mL: 26%

## CC(C)/N=C1\c2cc(C(N)=O)nc3c(N)c(Cl)c(N)c(c23)N1C
[1]
  IC50: 1.1 µM

## CN1/C(=N/c2ccc(Cl)cc2)c2cc(C(N)=O)nc3c(N)c(Cl)c(N)c1c23
[2]; [9]
  IC50: 39 µM

## CNC(=O)c1cc(C(N)=O)nc2c1C(=O)C(=O)C(Cl)=C2N
[2]; hct-116
  IC50: Not Active
[3]
  inhibition of growth at 78.125 µg/mL: 97%

## CN1C(=S)c2cc(C(N)=O)nc3c(N)c(Cl)c(N)c1c23
[2]; hct-116
  IC50: Not Active
[3]
  inhibition of growth at 78.125 µg/mL: 19%
[4]
  Activity: Active

## C[N+]1=Cc2cc(C(N)=O)nc3c(N)c(Cl)c(N)c1c23
[2]; [9]
  IC50: 5.5 µM
[5]
  Stability: Stable
[6]
  Activity: Active
[7]
  t1/2: 240 h
[4]
  Activity: Active

## CCCNC1=[N+](C)c2c(N)c(Cl)c(N)c3nc(C(N)=O)cc1c23
[2]; [9]
  IC50: 6.8 µM

## CN1C(=O)c2cc(C(N)=O)nc3c(N)c(Cl)c(N)c1c23 [AMMOSAMIDE B]
[2]; [9]
  IC50: 29 µM
[4]
  Activity: Active
[8]
  Drug metabolism: Metabolite_Detected

## COc1cc([C@@H]2c3cc4c(cc3[C@@H](O[C@@H]3O[C@@H]5CO[C@@H](C)O[C@H]5[C@H](O)[C@H]3O)[C@H]3COC(=O)[C@H]23)OCO4)cc(OC)c1O [ETOPOSIDE]
[2]; [9]
  IC50: 0.49 to 4.9 µM
